Measurements as given in ChEMBL document CHEMBL4699495, “Synthesis and biological evaluation of 5'-C-methyl nucleotide prodrugs for treating HCV infections” (Bioorg Med Chem Lett, 2020).

Columns and labels:
[1] = Therapeutic index, ratio of TC50 for human HuH-7-Luc/Neo-ET cells to EC50 for HCV infected in human HuH7-Luc/Neo-ET cells; format: toxicity
Summary of the method: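 Therapeutic index calculated as TC50/EC50. Both values came from Huh-7 Luc/Neo ET cells bearing an HCV genotype 1b replicon, and each was averaged from triplicate experiments.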

[2] = system: Hepatitis C virus; test: Antiviral activity against HCV subtype 1b infected in human HuH-7-Luc/Neo-ET cells by luciferase replicon-reporter gene assay; format: functional, organism-based, Hepacivirus hominis
Summary of the method: (§1)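 HCV genotype 1b subgenomic replicon carried in Huh-7 Luc/Neo ET cells. Antiviral EC50 and cytotoxic TC50 were both determined in these cells. Each value is the average of triplicate experiments.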

[3] = Cytotoxicity against human HuH-7-Luc/Neo-ET cells; format: cell-based; details: read-out: TC50 (the source's name); summary of the method: as §1

Row | SMILES | EC50 [2] [nM] | selectivity ratio [1] | CC50 [3] [µM]
1 | CC(C)OC(=O)[C@H](C)N[P@](=O)(OC[C@H]1O[C@@H](n2ccc(=O)[nH]c2=O)[C@](C)(F)[C@@H]1O)Oc1ccccc1 [SOFOSBUVIR] | 30 | > 29.2 | > 1
2 | CCCCCCCCCC(=O)Oc1ccc(COP(=O)(OCc2ccc(OC(=O)CCCCCCCCC)cc2)OP(=O)([O-])OC[C@H]2O[C@@H](n3ccc(=O)[nH]c3=O)[C@](C)(O)[C@@H]2O)cc1.CCCC[N+](CCCC)(CCCC)CCCC | 40 | > 2590 | > 100
3 | CCCCCCCCCC(=O)Oc1ccc(COP(=O)(OCc2ccc(OC(=O)CCCCCCCCC)cc2)OP(=O)([O-])O[C@@H](C)[C@H]2O[C@@H](n3ccc(=O)[nH]c3=O)[C@](C)(O)[C@@H]2O)cc1.CCCC[N+](CCCC)(CCCC)CCCC | 25300 | 3.29 | > 83.2
4 | CC(C)OC(=O)[C@H](C)N[P@](=O)(OC[C@H]1O[C@@H](n2ccc(=O)[nH]c2=O)[C@](C)(O)[C@@H]1O)Oc1ccccc1 | 30 | 2780 | 85.6

Now from value to molecule, other results behind:

Row | EC50 [2] [nM] | SMILES | selectivity ratio [1] | CC50 [3] [µM]
5 | 1490 | CC(C)OC(=O)[C@H](C)N[P@@](=O)(Oc1ccccc1)O[C@H](C)[C@H]1O[C@@H](n2ccc(=O)[nH]c2=O)[C@](C)(O)[C@@H]1O | > 67.1 | > 100
6 | 7750 | CC(C)OC(=O)[C@H](C)N[P@@](=O)(Oc1ccccc1)O[C@@H](C)[C@H]1O[C@@H](n2ccc(=O)[nH]c2=O)[C@](C)(O)[C@@H]1O | > 12.9 | > 100
7 | 2600 | CCCCCCCCCC(=O)Oc1ccc(COP(=O)(OCc2ccc(OC(=O)CCCCCCCCC)cc2)OP(=O)([O-])O[C@H](C)[C@H]2O[C@@H](n3ccc(=O)[nH]c3=O)[C@](C)(O)[C@@H]2O)cc1.CCCC[N+](CCCC)(CCCC)CCCC | > 38.5 | > 100
